ChEMBL document CHEMBL4480456, “Potentially Cardiotoxic Diterpenoid Alkaloids from the Roots of Aconitum carmichaelii” (J Nat Prod, 2019)

Legend:
[1] = tested on: H9c2; experiment: Cytotoxicity against rat H9c2 cells assessed as reduction in cell viability after 24 hrs by MTT assay; type: cell-based; conditions: H9c2, 24 h
Method in brief: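 H9c2 cells cultured in DMEM with 10% FBS, penicillin/streptomycin/glutamine at 37 °C, 5% CO2. Seeded 1 × 10^5 cells/well, grown 24 h, then exposed to compounds for 24 h. The compounds came from 80 mM DMSO stocks diluted in complete medium to a series of concentrations. MTT added for 4 h, formazan dissolved in DMSO, OD read at 490 nm. Inhibition % taken against a cell-free medium blank. At least three experiments.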

[2] = tested on: H9c2; experiment: Induction of apoptosis in rat H9c2 cells at 40 uM after 24 hrs by DAPI/annexin V-FITC/PI double staining-based assay; type: cell-based; conditions: h9c2, 24 h
Method in brief: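 H9c2 cells in imaging plates exposed 24 h, PBS-washed, stained 30 min with annexin V-FITC and PI. Then fixed in 4% paraformaldehyde 15 min and DAPI-labelled 20 min. High-content imaging on In Cell Analyzer 6000 quantified nuclear size and annexin V-FITC and PI intensities. Means ± SD, three independent experiments.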

[3] = tested on: H9c2; experiment: Disruption of mitochondrial membrane potential in rat H9c2 cells at 40 uM after 24 hrs by rhodamine 123 staining-based assay; type: ADME, cell-based; conditions: h9c2, 24 h
Method in brief: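 H9c2 cells in imaging plates exposed 24 h, PBS-washed and stained 30 min with rhodamine 123. Then fixed in 4% paraformaldehyde 15 min and counterstained with DAPI 20 min. Rh123 intensity quantified by high-content imaging on In Cell Analyzer 6000. Means ± SD, three independent experiments.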

[4] = tested on: H9c2; experiment: Increase in intracellular calcium levels in rat H9c2 after 30 to 430 secs by FLIPR assay; type: ADME, cell-based
Method in brief: (§1)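 H9c2 cells seeded at 1 × 10^5 cells/well and grown to confluency. Medium replaced by HBSS with 20 mM HEPES, then loaded with calcium-sensitive dye (Calcium 6 kit) for 2 h at 37 °C. Compounds freshly prepared in HBSS/HEPES were added and fluorescence was read on FLIPR. ΔF/F0 taken as peak amplitude change over initial intensity. Means ± SD, three independent experiments.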

[5] = tested on: H9c2; experiment: Induction of membrane potential in rat H9c2 cells after 50 to 650 secs by FLIPR assay; type: cell-based
Method in brief: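 H9c2 cells seeded at 1 × 10^5 cells/well and grown to confluency. Switched to HBSS with 20 mM HEPES and loaded with blue membrane-potential dye for 30 min at 37 °C. Compounds freshly prepared in HBSS/HEPES were added and fluorescence was read on FLIPR. ΔF/F0 taken as peak change over initial intensity. Means ± SD, three independent experiments.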

[6] = tested on: H9c2; experiment: Increase in intracellular calcium levels in rat H9c2 at 80 uM after 30 to 430 secs by FLIPR assay; type: ADME, cell-based; conditions: h9c2, 80 µM; method in brief: as §1

In the case of `CCCCO[C@]12[C@H]3[C@@H](OC(=O)c4ccccc4)[C@](O)(C[C@H]3[C@@]34[C@@H](OC)C[C@@H](O)[C@@]5(COC)CN(C)[C@H]3[C@@H]1[C@H](OC)[C@H]54)[C@@H](OC)[C@@H]2O`, the IC50 [1] is reported as 27 µM, the Activity [2] is reported as “Toxic” and the Activity [3] is reported as “Toxic”.
Compound `CCN1C[C@]2(COC)CC[C@H](OC)[C@@]34[C@@H]5C[C@@]6(O)[C@H](OC(=O)c7ccccc7)[C@@H]5[C@@](OC)([C@@H]([C@H](OC)[C@H]23)[C@H]14)[C@@H](O)[C@@H]6OC` has an IC50 [1] of 95.6 µM.
With `C=C1[C@@H](O)[C@@]23C[C@H]4[C@@H]5[C@@]6(C)CCC[C@@]57[C@@H]2C[C@@H]1[C@H](O)[C@@H]3[C@H]7N4[C@H]6O` the IC50 [1] was > 100 µM.
Work on `COC[C@]12CN(C)[C@H]3[C@@H]4[C@H](OC)[C@H]1[C@@]3([C@@H](OC)C[C@H]2O)[C@@H]1C[C@@]2(O)[C@H](OC(=O)c3ccccc3)[C@@H]1[C@]4(OC(=O)c1ccccc1)[C@@H](O)[C@@H]2OC` yielded an IC50 [1] of 12.9 µM.
In the case of `CCN1C[C@]2(COC)CC[C@H](OC)[C@@]34[C@@H]5C[C@@]6(O)[C@H](OC(=O)c7ccccc7)[C@@H]5[C@](OC)([C@@H](O)[C@@H]6OC)[C@@H](C[C@H]23)[C@H]14`, the IC50 [1] is reported as > 100 µM.
For `CCN1C[C@]2(COC)[C@H](O)C[C@H](OC)[C@]34[C@@H]1[C@H]([C@H](OC)[C@H]23)[C@]1(OC(=O)c2ccccc2)[C@H]2[C@@H](OC(=O)c3ccccc3)[C@](O)(C[C@]24O)[C@@H](OC)[C@@H]1O`, the IC50 [1] was > 100 µM.
`COC[C@]12CN(C)[C@H]3[C@@H]4[C@H](OC)[C@H]1[C@@]3([C@@H](OC)C[C@H]2O)[C@]1(O)C[C@@]2(O)[C@H](OC(=O)c3ccccc3)[C@@H]1[C@]4(OC(=O)c1ccccc1)[C@@H](O)[C@@H]2OC` was tested, and the IC50 [1] was > 100 µM.
For `C=C1[C@@H](O)[C@@]23C[C@H]4[C@@H]5[C@@]6(C)CCC[C@@]57[C@@H]2C[C@@H]1[C@H](OC(C)=O)[C@@H]3[C@H]7N4[C@H]6O`, the IC50 [1] was > 100 µM.
Work on `COC[C@@]12CC[C@H](OC)[C@@]34[C@@H]5C[C@@]6(O)[C@H](OC(=O)c7ccccc7)[C@@H]5[C@@](OC(=O)c5ccccc5)([C@@H]([C@H](OC)[C@H]13)[C@@H]4N(C)C2)[C@@H](O)[C@@H]6OC` yielded an IC50 [1] of 44.3 µM.
In the case of `COC[C@]12CN(C)[C@H]3[C@@H]4[C@H](OC)[C@H]1[C@@]3([C@@H](OC)C[C@H]2O)[C@@H]1C[C@@]2(O)[C@H](OC(=O)c3ccccc3)[C@@H]1[C@]4(OC(C)=O)[C@@H](O)[C@@H]2OC`, the Activity [2] is reported as “Non-Toxic”, the Activity [3] is reported as “Toxic” and the Activity [4] is reported as “Toxic”.
With `CCN1C[C@]2(COC)CC[C@H](OC)[C@@]34[C@@H]5C[C@@H]6[C@@H](OC)[C@H](O)[C@@](OC)([C@H]5[C@H]6OC(=O)c5ccccc5)[C@@H](C[C@H]23)[C@H]14` the IC50 [1] was > 100 µM.
Work on `CCN1C[C@]2(COC)[C@H](O)C[C@H](OC)[C@@]34[C@@H]5C[C@@]6(O)[C@H](OC(=O)c7ccccc7)[C@@H]5[C@@](OC)([C@@H]([C@H](OC)[C@H]23)[C@H]14)[C@@H](O)[C@@H]6OC` yielded an IC50 [1] of 68.4 µM.
`COC[C@@]12CC[C@H](OC)[C@@]34[C@@H]5C[C@@]6(O)[C@H](OC(=O)c7ccccc7)[C@@H]5[C@@](OC(C)=O)([C@@H]([C@H](OC)[C@H]13)[C@@H]4N(C)C2)[C@@H](O)[C@@H]6OC` was tested, and the Activity [2] was “Non-Toxic”, the Activity [3] was “Toxic” and the Activity [4] was “Toxic”.
`CCCCO[C@]12[C@H]3[C@@H](OC(=O)c4ccccc4)[C@](O)(C[C@H]3[C@@]34[C@@H](OC)C[C@@H](O)[C@@]5(COC)CN(CC)[C@H]3[C@@H]1[C@H](OC)[C@H]54)[C@@H](OC)[C@@H]2O` was tested, and the Activity [5] was “Dose-dependent effect”, the IC50 [1] was 21.2 µM and the Activity [6] was “Toxic”.
`CCCCO[C@]12[C@H]3[C@@H](OC(=O)c4ccccc4)[C@](O)(C[C@H]3[C@@]34[C@@H](OC)CC[C@@]5(COC)CN(CC)[C@H]3[C@@H]1[C@H](OC)[C@H]54)[C@@H](OC)[C@@H]2O` was tested, and the Activity [5] was “Dose-dependent effect”, the IC50 [1] was 19.2 µM and the Activity [6] was “Toxic”. For the same compound, the Activity [2] was “Toxic” and the Activity [3] was “Toxic”.
